# Compound activity (PubChem BioAssay)
# Shown are actives, neighbours in structure and some others; about 3.4% of the full set was active somewhere.
# E-sel inducer – induces E-selectin expression in human endothelial cells | HUVEC E-selectin immunofluorescence imaging; normalized: neutral wells 0, TNF-alpha wells 100 | activation, % at 7.58 µM | hit rate 0.37% among 260,000;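 active = mean E-selectin-positive cell signal at least 10% of the positive control, reached in at least 60% of replicates, without over 20% cell loss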
#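 Assay system: HUVEC primary endothelial cells. Input: 3,000 HUVEC seeded per well. Doses: one compound dose added by pin transfer. Read-out basis: % PE-positive cells. Benchmarks: TNF-alpha high, DMSO low. Detection: immunofluorescence imaging. Buffer or medium: EGM-2, gelatin.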
# rRNA inh HTS – inhibitors of bacterial rRNA selective over humanized ribosomes | E. coli WT GFP vs humanized-ribosome RFP mutants, fluorescence, 24 h; stronger effect = lower value; DMSO median 0, no signal -100 | GFP signal change (wild-type ribosome), % (no concentration beside the values) | hit rate 1.6% among 350,000;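 active = significant combined selectivity score with lowered wild-type GFP, culture density cut under 30%, mutant RFP and density less affected; inactive = any of these conditions unmet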
# SIRT5 block – blocks human SIRT5 desuccinylation of peptide. AID 652115. hit rate 1.1% among 330,000. inhibition, % at 15 µM. Purified SirT5, succinyl-peptide AMC, trypsin-coupled fluorescence. Q9NXA8; in the data active = inhibition above about 15%
# S100A4 inh HTS – S100A4-myosin IIA interaction inhibition; AID 652163; P26447; S100A4/TAMRA-MyoIIA peptide fluorescence polarization; hit rate 0.14% among 360,000; inhibition, % at 10.7 µM;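 active = mean inhibition of at least 70% across replicates, with every replicate also reaching that level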
# Target sequence (P26447 whole entry, looked up): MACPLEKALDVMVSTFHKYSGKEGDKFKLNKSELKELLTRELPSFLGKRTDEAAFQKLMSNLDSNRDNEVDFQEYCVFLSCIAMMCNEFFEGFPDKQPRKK
#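 assay system = human S100A4 monomer with TAMRA-labelled myosin IIA peptide | also added = labelled myosin peptide probe, 5 nM | incubation = 5 min between mix addition and reading | control set = DMSO and TFP controls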
# ERAP1 HTS inh – ERAP1 (human) enzyme inhibition. recombinant ERAP1, Leu-AMC fluorescence, 60 min. inhibition, % at 10.7 µM. hit rate 0.15% among 340,000;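 active = mean replicate inhibition of at least 30%, or all replicates individually reaching that 30% level; inactive = mean below 30% and not every replicate reaching it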;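 also: 0% = neutral control wells and 100% = L-leucinethiol positive control wells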
# AF4-AF9 inh – inhibitors of human MLL-AF4/AF9 interaction. P42568. AlphaScreen, biotin-AF4 peptide binding to FLAG-AF9. inhibition, % at 10 µM. hit rate 0.47% among 350,000. AID 651704;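 active = every replicate reaching a set inhibition limit, whatever the replicate mean, cut at about 25% in these data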;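 also: 0% = plate neutral control median and 100% = total signal loss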
# Target sequence (P42568 whole entry, looked up): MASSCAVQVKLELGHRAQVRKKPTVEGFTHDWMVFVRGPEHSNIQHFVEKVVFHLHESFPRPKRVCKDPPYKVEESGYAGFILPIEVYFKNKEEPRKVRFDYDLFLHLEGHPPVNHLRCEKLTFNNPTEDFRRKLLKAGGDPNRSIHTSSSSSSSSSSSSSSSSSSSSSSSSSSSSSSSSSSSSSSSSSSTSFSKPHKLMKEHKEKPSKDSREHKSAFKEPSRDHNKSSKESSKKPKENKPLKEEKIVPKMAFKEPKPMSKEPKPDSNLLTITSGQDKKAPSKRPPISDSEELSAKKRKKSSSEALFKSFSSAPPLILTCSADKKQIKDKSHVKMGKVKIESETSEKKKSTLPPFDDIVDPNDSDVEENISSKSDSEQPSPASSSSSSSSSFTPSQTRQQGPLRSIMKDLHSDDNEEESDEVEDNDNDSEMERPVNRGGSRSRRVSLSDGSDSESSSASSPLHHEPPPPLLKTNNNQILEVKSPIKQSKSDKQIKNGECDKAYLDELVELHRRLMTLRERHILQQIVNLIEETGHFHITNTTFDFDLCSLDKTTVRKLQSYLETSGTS
# * = called active by the depositor; . = not tested or not shown; + = active, no number.
SMILES,E-sel inducer,rRNA inh HTS,SIRT5 block,S100A4 inh HTS,ERAP1 HTS inh,AF4-AF9 inh
C[C@@H]1CN([C@H](C)CO)C(=O)c2cc(NS(=O)(=O)c3ccccc3)ccc2O[C@@H](C)CCCCO[C@@H]1CN(C)Cc1ccc(C(F)(F)F)cc1,1.2,3.2,0.4,-2.5,-1.6,0.5
CN(C)CC#Cc1ccc([C@@H]2[C@H](CO)N3CCCCN(CC4CC4)C[C@@H]23)cc1,0.1,5.1,-4.6,0.3,3.2,27.4*
CC1=C(C(=O)OC2CCCCCCC2)C(c2ccc(O)cc2)NC(=O)N1 (centres undefined),.,-43.1*,-8.0,-2.0,1.4,9.8
CCOC(=O)/C(=C\C=C\N1CCOCC1)C(C)=O,.,7.4,15.8*,-1.7,15.1,-2.8
C[C@H]1CN([C@@H](C)CO)S(=O)(=O)c2ccc(/C=C/c3ccccc3)cc2O[C@@H]1CN(C)C(=O)Nc1ccc(F)cc1,1.1,-3.6,27.7*,-0.8,1.8,3.0
Cc1cc(OCCn2cc(/C(N)=N/O)c3ccccc32)ccc1Cl,.,-40.0*,.,0.0,1.3,.
O=C(C[C@@H]1CC[C@@H](NC(=O)CC2CC2)[C@H](CO)O1)NCc1ccc(Cl)cc1,0.3,1.2,4.7,134.7*,4.3,-13.4
COc1ccc(F)cc1C(=O)C1CCCN(Cc2cn(C)c3ccccc23)C1 (centres undefined),.,-31.1*,-0.3,-3.2,3.5,7.5
COc1ccccc1-c1ccc([C@H]2[C@@H](CO)N(C(C)=O)C23CN(C(C)=O)C3)cc1,-0.2,-1.5,-3.7,-5.1,-1.6,-2.3
CC1(CCc2ccccc2)NC(=O)N(Cc2cc([N+](=O)[O-])cc3c2OCOC3)C1=O (centres undefined),-0.2,-24.4*,4.8,2.9,-3.6,-1.4
CN(C)S(=O)(=O)N(CC(=O)N1CCC(Cc2ccccc2)CC1)c1ccccc1,1.9,-11.8,-6.7,-13.7,-3.7,1.3
N#C/C(=N\Nc1ccc(S(=O)(=O)N2CCCCC2)cc1)C(N)=S,.,-31.8*,7.7,16.6,0.7,2.5
COc1cccc(S(=O)(=O)Nc2ccc3c(c2)C(=O)N(C)C[C@@H](OC)[C@@H](C)CN(Cc2ccccc2F)[C@H](C)CO3)c1,-0.2,-5.0,.,-0.3,0.5,-13.0
C[C@@H]1CN([C@H](C)CO)C(=O)Cc2cc(NC(=O)Cc3cn(C)c4ccccc34)ccc2O[C@@H]1CN(C)Cc1ccc(-c2ccccc2)cc1,1.0,5.8,3.4,-1.7,-2.0,2.5
c1ccc(CN2CCC(N3CCC(N4CCCCCC4)CC3)CC2)cc1,.,11.8,31.8*,1.3,0.9,.
O=C(Nc1ccccc1F)N1[C@H](CO)[C@@H]2c3ccccc3NC[C@@H]21,-0.4,1.7,-4.1,-7.5,-1.3,0.1
COC(=O)C1CN(C(=O)COc2ccc(C)cc2)c2ccccc2O1 (centres undefined),0.1,8.0,34.5*,-5.8,0.8,-1.4
NC(=O)N/N=C1\c2ccccc2-c2c(C(N)=O)cccc21,0.1,-3.8,-3.1,-1.3,1.5,-26.0
CCOc1ccc(N(Cc2ccc(OC)cc2)C(=O)c2ccco2)cc1,.,-1.3,0.2,-2.5,-0.5,-1.6
CNC(=S)Nc1ccc2[nH]c(=O)[nH]c2c1,3.1,4.2,20.9*,-5.0,-0.5,-7.9
C[C@H]1CN([C@@H](C)CO)C(=O)c2c(c3ccccc3n2C)-c2ccccc2CO[C@@H]1CN(C)Cc1ccc2c(c1)OCO2,-2.6,-36.8,19.5*,10.5,-1.1,9.5
COc1cccc(CNC(=O)c2ccc(OC)c(S(=O)(=O)NC3CCCC3)c2)c1,1.0,-4.3,-6.4,-2.1,-1.1,9.1
Cc1ccc(NC(=S)NC2CCCC2)cc1C,-0.1,.,.,.,.,.
CO[C@@H]1CN(C)C(=O)c2cc(NC(=O)Nc3c(C)noc3C)ccc2OC[C@H](C)N(CC2CC2)C[C@H]1C,0.2,0.3,-2.4,11.8,1.0,-0.5
CC(C)NC(=O)NCC[C@H]1CC[C@@H](NS(=O)(=O)c2ccc(Oc3ccccc3)cc2)[C@H](CO)O1,2.2,-5.1,-0.4,14.8,1.1,6.2
SMILES,E-sel inducer,rRNA inh HTS,SIRT5 block,S100A4 inh HTS,ERAP1 HTS inh,AF4-AF9 inh
C[C@H]1CN([C@@H](C)CO)C(=O)c2cc(NC(=O)CCN3CCOCC3)ccc2O[C@@H]1CN(C)Cc1ccncc1,361.7*,-0.9,-4.0,-0.6,-1.7,-1.6
CCCNC(=O)N1C[C@H](O)COC[C@@H]2O[C@H](CC(=O)N[C@H]3CCN(Cc4ccccc4)C3)CC[C@H]21,-0.1,1.8,6.4,87.2*,1.6,-8.2
COc1ccc(/C=N/Nc2ccccc2C(=O)O)cc1Cn1cc([N+](=O)[O-])cn1,.,3.8,-3.4,0.2,-10.3,11.0
O=C(NNc1c2ccccc2nc2ccccc12)c1ccc(O)cc1,.,-23.4,3.2,0.8,-1.7,2.7
CCCC(=O)Nc1ccc2c(c1)C(=O)N(C)C[C@@H](OC)[C@H](C)CN(C(=O)c1cnccn1)[C@@H](C)CO2,-0.3,1.3,0.3,-2.1,0.6,1.6
CN1CCN(Cc2cc(Cl)c3cccnc3c2OC(=O)c2cccs2)CC1,0.6,.,.,.,.,.
COc1cccc(/C=N/NC(=O)c2[nH]nc3c2CCc2ccccc2-3)c1,2.4,-37.1*,-1.5,5.4,-0.5,-0.9
O=C(Nc1cccc(CNCCc2c[nH]c3ccccc23)c1)c1ccccc1Cl,0.1,-3.8,-3.2,-1.4,-10.1,34.6*
CCC/C=C/c1ccc(CN2C(CC(C)C)C(=O)N(Cc3cn(CCC4OCCCO4)nn3)CCS2(=O)=O)cc1 (centres undefined),0.0,0.0,-1.5,0.7,-3.9,2.9
COc1ccc(S(=O)(=O)N(C)C[C@@H]2Oc3ncc(-c4ccncc4)cc3C(=O)N([C@H](C)CO)C[C@@H]2C)cc1,0.1,-1.8,3.5,-2.2,7.6,-7.9
N#C[C@@H]1[C@H](c2ccccc2-c2ccccc2)[C@@H](CO)N1C(=O)NC1CCCCC1,0.1,-2.9,2.1,-0.2,-2.7,-0.2
C[C@@H]1CCCCO[C@H](CN(C)Cc2ccc(Cl)c(Cl)c2)[C@@H](C)CN([C@@H](C)CO)C(=O)c2cc(NC(=O)C3CCCCC3)ccc2O1,-0.3,-1.5,-0.6,-0.6,-3.8,3.1
O=C(CC1C(=O)NCCN1CCCc1ccccc1)NCCc1ccccc1Cl (centres undefined),.,-29.9,15.4*,-4.3,5.5,4.9
N#C[C@H]1[C@@H](c2ccccc2-c2cccc(F)c2)[C@@H](CO)N1C(=O)NC1CCCC1,0.0,-5.0,.,4.2,1.5,-2.6
Cc1noc(C)c1NC(=O)N[C@H]1CC[C@H](CC(=O)N2CCN(C)CC2)O[C@@H]1CO,-0.2,-1.0,0.0,-49.7,-2.7,-1.4
O=c1oc(-c2ccccc2NS(=O)(=O)c2ccc(F)cc2)nc2ccccc12,0.1,-32.2*,0.5,0.9,2.6,.
CCOc1ccccc1/C=N/N1CCN(Cc2ccccc2)CC1,.,5.7,-3.7,-3.4,2.8,27.5*
C#CC(=O)N(c1ccc(OC)c(OC)c1)C(C(=O)NC1CCCC1)c1cccs1 (centres undefined),.,-27.5*,0.7,-1.8,-0.5,-13.2
CO[C@H]1CN(C)C(=O)c2cc(NC(=O)Nc3ccc(Cl)cc3)ccc2OC[C@H](C)NC[C@H]1C,66.3*,-3.7,.,.,.,8.5
COC(=O)C(C)N1C(=O)S/C(=C\c2ccc(-c3ccc(C(=O)O)cc3C)o2)C1=O (centres undefined),0.3,4.2,-0.7,-2.5,57.3*,-4.5
